Measured values reported in ChEMBL document CHEMBL3804768, “Structure-Activity Relationship Studies of Mitogen Activated Protein Kinase Interacting Kinase (MNK) 1 and 2 and BCR-ABL1 Inhibitors Targeting Chronic Myeloid Leukemic Cells” (J Med Chem, 2016).
Converted amounts (≈) assume the structure as drawn.

Columns and labels:
[1] = biological target: MAP kinase-interacting serine/threonine-protein kinase 1 (Homo sapiens, UniProt Q9BUB5); assay: Inhibition of N-terminal GST-tagged MNK1 kinase domain (37 to 341 residues) (unknown origin) expressed in Escherichia coli BL21(DE3) cells using JH3 peptide substrate preincubated for 10 mins followed by substrate addition measured after 60 mins by mobility shift assay
Sequence of MAP kinase-interacting serine/threonine-protein kinase 1 (Q9BUB5 whole entry, the tested form may be a part): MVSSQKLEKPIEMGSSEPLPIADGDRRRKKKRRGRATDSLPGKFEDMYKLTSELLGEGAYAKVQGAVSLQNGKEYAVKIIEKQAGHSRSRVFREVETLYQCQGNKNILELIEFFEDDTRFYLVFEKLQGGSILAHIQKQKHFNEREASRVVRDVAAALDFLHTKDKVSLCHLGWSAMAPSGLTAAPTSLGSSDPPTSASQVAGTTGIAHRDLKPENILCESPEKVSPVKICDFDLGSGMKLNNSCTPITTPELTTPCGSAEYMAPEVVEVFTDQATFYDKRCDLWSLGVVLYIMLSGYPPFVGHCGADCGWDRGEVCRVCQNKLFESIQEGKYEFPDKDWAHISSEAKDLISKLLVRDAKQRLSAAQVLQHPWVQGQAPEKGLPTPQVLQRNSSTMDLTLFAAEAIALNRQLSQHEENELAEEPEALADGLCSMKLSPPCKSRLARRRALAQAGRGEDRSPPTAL

[2] = biological target: MAP kinase-interacting serine/threonine-protein kinase 2 (Homo sapiens, UniProt Q9HBH9); assay: Inhibition of N-terminal GST-tagged MNK2 kinase domain (72 to 385 residues) (unknown origin) expressed in Escherichia coli BL21(DE3) cells using JH3 peptide substrate preincubated for 10 mins followed by substrate addition measured after 60 mins by mobility shift assay
[3] = biological target: Tyrosine-protein kinase ABL1 (Homo sapiens, UniProt P00519, T315I); assay: Inhibition of full length human recombinant N-terminal His-tagged ABL (2 to 1130 residues) T315I mutant expressed in baculovirus expression system using FL-peptide 2 substrate preincubated for 10 mins followed by substrate addition measured after 60 mins by mobility shift assay
Outline: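 Buffer is 100 mM HEPES pH 7.5, 10 mM MgCl2, 0.004% Tween 20, 1 mM DTT, 0.003% Brij L23. Enzyme and compound sit 10 min before ATP/substrate is added. The reaction runs 60 min at room temperature, is stopped with 10 mM EDTA, and is read by mobility shift.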

[4] = Antiproliferative activity against human BV173 cells after 48 hrs by Cell-Titer-Glo luminescent cell viability assay; format: functional; settings: BV-173, 48 h
Outline: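 Cells seeded at 5000 per well in growth medium, exposed to serial doses from 0.003 μM to 50 μM for 48 h at 37 °C, 5% CO2. Viability was read by CellTiter-Glo luminescence and GI50 taken from the dose-response curve. Dose response was run in triplicate and the curve repeated twice. K562 eIF4E-overexpressing cells were cultured in RPMI with 10% FBS.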

[5] = Antiproliferative activity against human KCL22 cells after 48 hrs by Cell-Titer-Glo luminescent cell viability assay; format: functional; settings: KCL-22, 48 h
[6] = Antiproliferative activity against human JURL-MK1 cells after 48 hrs by Cell-Titer-Glo luminescent cell viability assay; format: functional; settings: JURL-MK1, 48 h
[7] = biological target: T1, Proto-oncogene tyrosine-protein kinase receptor Ret (Homo sapiens, UniProt P07949); assay: Inhibition of human recombinant RET expressed in sf21 cells using Poly(Glu:Tyr) as substrate in presence of [gamma32P]ATP
T1 sequence (P07949 whole entry): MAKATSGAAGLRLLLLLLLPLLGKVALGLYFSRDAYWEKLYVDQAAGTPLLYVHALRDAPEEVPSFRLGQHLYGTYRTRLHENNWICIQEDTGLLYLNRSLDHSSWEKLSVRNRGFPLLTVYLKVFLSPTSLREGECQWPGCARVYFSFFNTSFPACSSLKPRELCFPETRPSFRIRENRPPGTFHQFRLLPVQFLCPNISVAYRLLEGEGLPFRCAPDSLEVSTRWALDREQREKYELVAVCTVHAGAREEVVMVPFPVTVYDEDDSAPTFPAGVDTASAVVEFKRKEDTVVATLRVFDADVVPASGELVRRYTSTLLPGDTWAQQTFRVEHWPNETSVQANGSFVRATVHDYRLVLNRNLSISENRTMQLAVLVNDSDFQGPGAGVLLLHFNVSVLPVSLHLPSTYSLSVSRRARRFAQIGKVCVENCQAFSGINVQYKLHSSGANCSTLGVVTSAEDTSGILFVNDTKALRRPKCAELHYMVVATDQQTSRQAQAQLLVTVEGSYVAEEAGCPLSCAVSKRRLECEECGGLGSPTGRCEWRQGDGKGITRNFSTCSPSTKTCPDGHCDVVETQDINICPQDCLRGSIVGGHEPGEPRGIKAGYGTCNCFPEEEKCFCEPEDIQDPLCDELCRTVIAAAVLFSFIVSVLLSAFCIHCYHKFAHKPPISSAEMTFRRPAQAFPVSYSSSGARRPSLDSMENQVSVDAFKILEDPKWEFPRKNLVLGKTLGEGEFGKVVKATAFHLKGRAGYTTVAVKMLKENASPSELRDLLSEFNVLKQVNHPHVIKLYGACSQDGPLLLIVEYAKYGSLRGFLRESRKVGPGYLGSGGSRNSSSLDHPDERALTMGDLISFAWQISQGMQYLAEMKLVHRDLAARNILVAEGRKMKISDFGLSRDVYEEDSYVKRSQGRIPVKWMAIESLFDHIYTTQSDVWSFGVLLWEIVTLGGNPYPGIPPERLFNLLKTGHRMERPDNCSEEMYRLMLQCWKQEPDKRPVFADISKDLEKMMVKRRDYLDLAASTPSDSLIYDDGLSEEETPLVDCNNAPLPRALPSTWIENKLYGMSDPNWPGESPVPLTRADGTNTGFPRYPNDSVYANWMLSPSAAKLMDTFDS

[8] = biological target: T2, Fibroblast growth factor receptor 2 (Homo sapiens, UniProt P21802); assay: Inhibition of human recombinant FGFR2 expressed in sf21 cells using Poly(Glu:Tyr) as substrate in presence of [gamma32P]ATP
Target sequence in this assay (P21802 whole entry): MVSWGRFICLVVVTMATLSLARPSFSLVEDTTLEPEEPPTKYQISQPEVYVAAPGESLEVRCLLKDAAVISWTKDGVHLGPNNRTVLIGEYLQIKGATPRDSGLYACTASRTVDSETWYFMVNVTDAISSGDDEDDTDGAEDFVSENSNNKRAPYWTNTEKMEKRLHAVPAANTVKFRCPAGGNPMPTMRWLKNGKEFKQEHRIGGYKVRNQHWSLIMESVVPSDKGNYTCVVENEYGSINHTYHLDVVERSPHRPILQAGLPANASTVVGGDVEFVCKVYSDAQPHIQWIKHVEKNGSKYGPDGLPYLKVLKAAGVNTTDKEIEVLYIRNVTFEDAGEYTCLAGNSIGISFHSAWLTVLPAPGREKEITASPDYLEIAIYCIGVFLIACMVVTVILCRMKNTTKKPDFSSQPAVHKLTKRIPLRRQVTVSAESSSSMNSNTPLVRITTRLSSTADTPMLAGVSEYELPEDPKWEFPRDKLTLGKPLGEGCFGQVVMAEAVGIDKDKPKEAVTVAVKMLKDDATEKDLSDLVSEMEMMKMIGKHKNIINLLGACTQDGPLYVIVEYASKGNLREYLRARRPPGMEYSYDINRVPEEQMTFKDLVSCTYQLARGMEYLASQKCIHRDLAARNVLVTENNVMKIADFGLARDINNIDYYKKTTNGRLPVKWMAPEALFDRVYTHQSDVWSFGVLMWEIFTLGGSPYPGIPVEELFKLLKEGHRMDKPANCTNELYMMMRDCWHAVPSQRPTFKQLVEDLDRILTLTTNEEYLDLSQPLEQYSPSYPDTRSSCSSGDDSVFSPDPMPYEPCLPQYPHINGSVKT

[9] = biological target: Platelet-derived growth factor receptor beta (Homo sapiens, UniProt P09619); assay: Inhibition of human recombinant PDGFRbeta expressed in sf21 cells using Poly(Glu:Tyr) as substrate in presence of [gamma32P]ATP
Sequence of Platelet-derived growth factor receptor beta (P09619 whole entry): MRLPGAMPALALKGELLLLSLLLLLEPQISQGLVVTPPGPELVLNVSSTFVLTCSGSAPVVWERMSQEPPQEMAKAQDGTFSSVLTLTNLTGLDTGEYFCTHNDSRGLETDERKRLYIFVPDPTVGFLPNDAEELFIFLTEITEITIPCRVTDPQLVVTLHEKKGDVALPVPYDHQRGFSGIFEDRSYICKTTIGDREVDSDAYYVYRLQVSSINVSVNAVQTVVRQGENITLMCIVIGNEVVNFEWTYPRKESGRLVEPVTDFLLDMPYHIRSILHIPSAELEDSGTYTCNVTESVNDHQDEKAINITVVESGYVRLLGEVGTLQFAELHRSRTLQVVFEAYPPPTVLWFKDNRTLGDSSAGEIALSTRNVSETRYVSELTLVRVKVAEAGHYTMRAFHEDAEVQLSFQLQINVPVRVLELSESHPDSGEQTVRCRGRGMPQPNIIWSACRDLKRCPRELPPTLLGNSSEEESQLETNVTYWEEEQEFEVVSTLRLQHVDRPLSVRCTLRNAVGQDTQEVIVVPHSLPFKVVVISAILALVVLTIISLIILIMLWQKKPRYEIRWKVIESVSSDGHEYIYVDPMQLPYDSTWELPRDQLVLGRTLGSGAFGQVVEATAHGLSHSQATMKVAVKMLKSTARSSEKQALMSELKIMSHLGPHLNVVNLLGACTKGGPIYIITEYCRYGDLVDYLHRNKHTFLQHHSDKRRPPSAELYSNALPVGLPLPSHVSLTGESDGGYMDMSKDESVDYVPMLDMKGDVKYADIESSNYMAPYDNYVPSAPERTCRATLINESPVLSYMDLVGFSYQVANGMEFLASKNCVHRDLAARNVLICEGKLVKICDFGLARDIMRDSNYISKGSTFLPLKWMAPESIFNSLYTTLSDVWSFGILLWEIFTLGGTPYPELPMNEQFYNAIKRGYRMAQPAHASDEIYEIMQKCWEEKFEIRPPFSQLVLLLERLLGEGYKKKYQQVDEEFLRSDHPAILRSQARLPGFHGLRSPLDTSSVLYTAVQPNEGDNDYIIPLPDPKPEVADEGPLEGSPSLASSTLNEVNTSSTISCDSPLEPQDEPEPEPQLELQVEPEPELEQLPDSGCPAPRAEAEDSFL

[10] = Thermodynamic solubility in pH 7 pION buffer at 500 uM incubated for 18 hrs by UV-spectrophotometry; format: physicochemical; settings: read-out: Therm_solubility
[11] = Thermodynamic solubility in pH 4 pION buffer at 500 uM incubated for 18 hrs by UV-spectrophotometry; format: physicochemical; settings: read-out: Therm_solubility
[12] = biological target: Cytochrome P450 3A4 (Homo sapiens, UniProt P08684); assay: Inhibition of CYP3A4 (unknown origin); format: ADME
[13] = Permeability of compound by PAMPA; format: ADME; settings: read-out: permeability
[14] = tested on: K562; assay: Antitumor activity against human K562 cells over expressing eIF4E xenografted in po dosed NOD-SCID mouse assessed as tumor growth inhibition administered qd through oral gavage for 14 days; format: functional, organism-based
Outline: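 Female SCID mice, 7-10 weeks old, received 1 x 10^7 K562 eIF4E-overexpressing cells subcutaneously. At tumor volumes of 75-245 mm³ (w²×l/2) mice were randomized and gavaged once daily for 14 days at 10 mL/kg.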

[15] = tested on: Mus musculus; assay: Toxicity in NOD-SCID mouse xenografted with human K562 cells over expressing eIF4E assessed as body weight loss at 100 to 200 mg/kg, po qd administered through oral gavage for 14 days; format: organism-based; settings: in vivo, 336 h
[16] = Clearance in CD1 mouse at 5 mg/kg, iv; format: ADME, organism-based; settings: in vivo
[17] = Half life in CD1 mouse at 5 mg/kg, iv; format: ADME, organism-based; settings: in vivo
[18] = Cmax in CD1 mouse at 50 mg/kg, po; format: ADME, organism-based; design: dose 50 mg/kg, route oral; settings: in vivo
[19] = AUC in CD1 mouse at 50 mg/kg, po; format: ADME, organism-based; settings: in vivo
[20] = Oral bioavailability in CD1 mouse at 50 mg/kg; format: ADME, organism-based; settings: in vivo
[21] = biological target: Vascular endothelial growth factor receptor 2 (Homo sapiens, UniProt P35968); assay: Inhibition of human recombinant VEGFR2 expressed in sf21 cells at 1 uM using Poly(Glu:Tyr) as substrate in presence of [gamma32P]ATP
Sequence of Vascular endothelial growth factor receptor 2 (P35968 whole entry): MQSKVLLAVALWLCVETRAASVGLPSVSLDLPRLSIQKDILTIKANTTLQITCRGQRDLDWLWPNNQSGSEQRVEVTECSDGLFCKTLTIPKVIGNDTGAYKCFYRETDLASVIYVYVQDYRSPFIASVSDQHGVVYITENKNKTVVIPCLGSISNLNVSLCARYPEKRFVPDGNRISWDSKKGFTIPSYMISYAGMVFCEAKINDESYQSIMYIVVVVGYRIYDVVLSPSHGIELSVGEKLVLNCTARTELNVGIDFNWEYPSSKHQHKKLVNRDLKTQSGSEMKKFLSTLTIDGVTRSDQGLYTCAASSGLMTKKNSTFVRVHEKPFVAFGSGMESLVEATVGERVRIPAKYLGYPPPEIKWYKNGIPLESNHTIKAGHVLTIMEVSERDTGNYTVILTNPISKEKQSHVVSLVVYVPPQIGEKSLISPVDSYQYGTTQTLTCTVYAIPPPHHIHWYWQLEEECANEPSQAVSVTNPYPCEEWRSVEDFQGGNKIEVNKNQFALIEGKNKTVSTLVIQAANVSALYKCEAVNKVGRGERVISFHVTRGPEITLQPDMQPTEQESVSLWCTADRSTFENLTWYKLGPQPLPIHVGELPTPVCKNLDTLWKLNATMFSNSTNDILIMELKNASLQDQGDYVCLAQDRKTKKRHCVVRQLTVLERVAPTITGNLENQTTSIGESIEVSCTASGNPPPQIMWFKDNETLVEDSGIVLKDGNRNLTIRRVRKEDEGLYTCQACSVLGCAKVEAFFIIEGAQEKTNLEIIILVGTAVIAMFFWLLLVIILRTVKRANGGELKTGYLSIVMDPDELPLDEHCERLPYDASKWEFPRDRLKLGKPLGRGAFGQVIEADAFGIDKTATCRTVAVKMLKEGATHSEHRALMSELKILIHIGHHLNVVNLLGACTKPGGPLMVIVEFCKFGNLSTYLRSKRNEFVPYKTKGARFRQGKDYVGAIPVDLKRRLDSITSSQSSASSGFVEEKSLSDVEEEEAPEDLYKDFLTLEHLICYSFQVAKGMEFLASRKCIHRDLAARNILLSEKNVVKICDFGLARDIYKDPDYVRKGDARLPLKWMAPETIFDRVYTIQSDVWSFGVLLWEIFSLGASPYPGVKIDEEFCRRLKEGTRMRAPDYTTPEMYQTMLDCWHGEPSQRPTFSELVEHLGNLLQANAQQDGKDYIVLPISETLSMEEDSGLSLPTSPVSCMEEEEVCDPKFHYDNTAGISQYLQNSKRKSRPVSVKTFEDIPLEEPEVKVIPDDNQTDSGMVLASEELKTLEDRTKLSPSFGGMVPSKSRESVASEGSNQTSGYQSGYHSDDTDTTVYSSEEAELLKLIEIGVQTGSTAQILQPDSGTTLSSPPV

[22] = biological target: T1, Proto-oncogene tyrosine-protein kinase receptor Ret; assay: Inhibition of human recombinant RET expressed in sf21 cells at 1 uM using Poly(Glu:Tyr) as substrate in presence of [gamma32P]ATP
[23] = biological target: Mast/stem cell growth factor receptor Kit (Homo sapiens, UniProt P10721); assay: Inhibition of human recombinant c-KIT expressed in insect cells at 1 uM using Poly(Glu:Tyr) as substrate in presence of [gamma32P]ATP
[24] = biological target: T2, Fibroblast growth factor receptor 2; assay: Inhibition of human recombinant FGFR2 expressed in sf21 cells at 1 uM using Poly(Glu:Tyr) as substrate in presence of [gamma32P]ATP
[25] = tested on: Mus musculus; assay: Toxicity in NOD-SCID mouse xenografted with human K562 cells over expressing eIF4E assessed as body weight loss at 100 mg/kg, po qd administered through oral gavage for 14 days; format: organism-based; settings: in vivo, 336 h
[26] = Clearance in CD1 mouse at 10 mg/kg, iv; format: ADME, organism-based; settings: in vivo
[27] = Half life in CD1 mouse at 10 mg/kg, iv; format: ADME, organism-based; settings: in vivo

| SMILES | IC50 [1] | IC50 [2] | IC50 [3] | GI50 [4] | GI50 [5] | GI50 [6] | IC50 [7] | IC50 [8] | IC50 [9] | solubility thermodynamic at 18 h, 500 µM [10] | solubility thermodynamic at 18 h, 500 µM [11] | IC50 [12] | Papp [13] | TGI [14] | Cmax [18] | AUC [19] | bioavailability [20] | inhibition [21] | inhibition [22] | inhibition [23] | other results |
| --- | --- | --- | --- | --- | --- | --- | --- | --- | --- | --- | --- | --- | --- | --- | --- | --- | --- | --- | --- | --- | --- |
| CCN1CCN(Cc2ccc(NC(=O)CNc3ccc(-c4ccc(NC(=O)C5CC5)nc4)cc3)cc2C(F)(F)F)CC1 | 2520 nM | 16 nM | 50 nM | 30 nM | 50 nM | 30 nM | 7 nM | 930 nM | 1080 nM | 0.1 µg/mL (≈ 0.172 µM) | 128 µg/mL (≈ 220 µM) | > 30000 nM | 34.5 ×10⁻⁶ cm/s | Dose-dependent effect | 2490 ng/mL | 14300 ng·h/mL | 80% | > 99% | > 99% | > 99% | Activity [15]: Non-toxic; clearance [16]: 45 mL/min/kg; half-life [17]: 2.14 h; inhibition [24]: > 99% |
| CN1CCN(Cc2ccc(NC(=O)CNc3ccc(-c4ccc(NC(=O)C5CC5)nc4)cc3F)cc2C(F)(F)F)CC1 | 200 nM | 10 nM | 20 nM | 1 nM | 13 nM | 1 nM | 1 nM | 272 nM | 1050 nM | 3.8 µg/mL (≈ 6.5 µM) | 183 µg/mL (≈ 313 µM) | > 30000 nM | 30.6 ×10⁻⁶ cm/s | Dose-dependent effect | 1210 ng/mL | 5130 ng·h/mL | 31% | > 99% | > 99% | > 99% | Activity [25]: Non-toxic; clearance [26]: 50 mL/min/kg; half-life [27]: 2.2 h; inhibition [24]: > 99% |
